Key:
Mus musculus [1] = assay: Antidepressant activity in po dosed mouse assessed as antagonism of reserpine-induced hypothermia dosed 17 hrs after reserpine challenge; format: functional
In short: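 Oral dosing, with doses in mg/kg. The racemate and separated optical isomers were tested by the previously published method. Potency is expressed as the ED10 for antagonism of reserpine-induced hypothermia.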

Mus musculus [2] = assay: Sedative activity in po dosed mouse assessed as reduction in locomotor activity during 60 mins period immediately prior to and after dosing; format: functional; details: 1 h, read-out: MED
In short: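 Given orally, with doses in mg/kg. The racemate and individual isomers were run by the earlier reported procedure. The value is the minimum effective dose that reduced locomotor activity.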

SMILES: CCOc1ccccc1OC[C@H]1CNCCO1 [(R)-VILOXAZINE]
- ED10 (Mus musculus [1]): 1 mg/kg
- minimal effective dose (Mus musculus [2]): 30 mg/kg

SMILES: COc1cccc(OCC2CNCCO2)c1 (racemic)
- ED10 (Mus musculus [1]): > 100 mg/kg
- minimal effective dose (Mus musculus [2]): 3 mg/kg

SMILES: CCOc1ccccc1OC[C@@H]1CNCCO1 [(S)-VILOXAZINE]
- ED10 (Mus musculus [1]): 0.1 mg/kg
- minimal effective dose (Mus musculus [2]): 1 mg/kg

SMILES: CCOc1ccccc1OCC1CNCCO1 (racemic) [VILOXAZINE]
- ED10 (Mus musculus [1]): 0.3 mg/kg
- minimal effective dose (Mus musculus [2]): 3 mg/kg

SMILES: COc1cccc(OC[C@@H]2CNCCO2)c1
- ED10 (Mus musculus [1]): > 100 mg/kg
- minimal effective dose (Mus musculus [2]): 1 mg/kg

SMILES: COc1cccc(OC[C@H]2CNCCO2)c1
- ED10 (Mus musculus [1]): > 100 mg/kg
- minimal effective dose (Mus musculus [2]): 30 mg/kg

Source: ChEMBL document CHEMBL3272233, “Optical isomers of 2-(2-ethoxyphenoxymethyl)tetrahydro-1,4-oxazine (viloxazine) and related compounds” (1976)
